Compound activity (PubChem)
Compounds with a hit are over-represented: about 5.3% of the library has one in this group of screens.
Beta cell apopt – inhibitors of cytokine-induced beta cell apoptosis, primary screen, luminescence; protection from apoptosis, % (test concentration not listed); 300,000 tested, 0.8% active; INS-1E cytokine-induced death, ATP luminescence, 48 h; percent of positive-control rescue, neutral wells zero;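 active means Every replicate reaches about 75%, or at least half do and their mean reaches it too, limit read from the data; inconclusive means At least half of replicates reach the limit but their mean does not; inactive means Under half of replicates reach the limit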;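 further: 0% = cytokine-treated negative control wells and 100% = positive control rescue; higher means more ATP so stronger rescue from cytokine killing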
NLRP3 yeast inh – NALP3 inflammasome inhibitors in reconstituted yeast, primary screen, luminescence, uHTS | Yeast reconstituted NLRP3/ASC/caspase-1, beta-gal luminescence, 24 h | inhibition, % at 10 µM | 330,000 tested, 0.39% active;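 active means inhibition of 50% or more; inactive means inhibition below 50%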;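 further: plate controls were induced DMSO wells for no effect and uninduced yeast grown without galactose for full effect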
CSC inhib – cancer stem cell viability inhibitors, primary screen, luminescence; cancer stem cell-like cells viability; inhibition, % at 7.5 µM; 300,000 tested, 1.1% active; in the data active means inhibition above about 75%; inconclusive means no clear call, values can overlap the other calls; tested in HMLE shEcad cells
Mdm2-MdmX inh – inhibitors of human Mdm2-MdmX association, primary screen, cell-based, luminescence, split luciferase, SaOS-2, uHTS; 330,000 tested, 3% active; inhibition, % at 8 µM; Protein Mdm4 (Homo sapiens) + E3 ubiquitin-protein ligase Mdm2 (Homo sapiens), …; AID 485346, 2010; SaOS-2 split-luciferase Mdm2/MdmX complementation;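 active means inhibition of at least 50% at 8 µM in the primary screen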
Target sequence (O15151 whole entry, looked up): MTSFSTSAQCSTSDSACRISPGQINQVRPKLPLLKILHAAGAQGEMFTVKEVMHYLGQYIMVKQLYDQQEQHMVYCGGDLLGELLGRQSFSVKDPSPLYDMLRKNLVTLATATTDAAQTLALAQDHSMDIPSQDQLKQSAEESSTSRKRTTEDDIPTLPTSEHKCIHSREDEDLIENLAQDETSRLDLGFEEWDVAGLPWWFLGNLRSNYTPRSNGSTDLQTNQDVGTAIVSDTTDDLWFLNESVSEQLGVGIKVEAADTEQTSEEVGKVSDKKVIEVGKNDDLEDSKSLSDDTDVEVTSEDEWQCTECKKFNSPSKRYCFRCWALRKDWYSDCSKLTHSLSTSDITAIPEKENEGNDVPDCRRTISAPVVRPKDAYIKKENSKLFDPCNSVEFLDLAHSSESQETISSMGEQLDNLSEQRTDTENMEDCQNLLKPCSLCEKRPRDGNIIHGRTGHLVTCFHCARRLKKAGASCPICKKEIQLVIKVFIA
Target sequence (Q00987 whole entry, looked up): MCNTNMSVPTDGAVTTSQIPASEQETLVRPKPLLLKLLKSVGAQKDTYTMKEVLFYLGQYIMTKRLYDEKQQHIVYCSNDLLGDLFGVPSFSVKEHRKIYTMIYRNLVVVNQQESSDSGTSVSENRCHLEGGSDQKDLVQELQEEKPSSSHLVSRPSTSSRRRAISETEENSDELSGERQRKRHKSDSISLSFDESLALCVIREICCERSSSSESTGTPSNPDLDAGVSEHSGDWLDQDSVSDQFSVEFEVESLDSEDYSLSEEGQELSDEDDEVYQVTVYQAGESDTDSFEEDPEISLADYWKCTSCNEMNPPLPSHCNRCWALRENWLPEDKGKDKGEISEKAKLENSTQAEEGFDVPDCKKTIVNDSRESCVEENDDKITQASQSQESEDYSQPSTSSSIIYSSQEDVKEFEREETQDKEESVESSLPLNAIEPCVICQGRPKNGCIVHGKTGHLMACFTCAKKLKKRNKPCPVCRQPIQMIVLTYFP
T cruzi repl – inhibitors of intracellular T. cruzi growth, primary screen, luminescence, NIH3T3 host cells; T. cruzi beta-gal in NIH3T3, 90 h; inhibition, % (concentration not given with the values); 300,000 tested, 1.4% active;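 active means mean inhibition across valid replicates above about 55%, limit read from the data; inconclusive means mean below that limit but half or more replicates reach it; inactive means mean below it, under half of replicates reach it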;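 further: signal also drops with host cell toxicity which is not excluded here; 0% = plate median of DMSO wells and 100% = zero luminescence signal; higher percent means less beta-gal luminescence so fewer parasites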
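Test system: β-gal T. cruzi (Tulahuen C4) inside NIH/3T3 cells / Quantity: 5,000 cells/well / Measured by: luminescence from GalScreen with 0.05% NP40, read after 60 min / Medium: DMEM plus 2% FBS / Measure: parasite load inhibition, % / Reagent: Tulahuen C4 trypomastigotes, 5000/well / Schedule: co-culture of at least 90 h after 3 h attachment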
Calb FLC – C. albicans growth inhibition with fluconazole, primary screen, CaCi-2 strain, Alamar Blue fluorescence | C. albicans CaCi-2 (fluconazole-resistant clinical isolate) + fluconazole, 48 h | growth inhibition, % (test concentration not listed) | 300,000 tested, 0.57% active | AID 1979, 2009;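 active means growth inhibition above about 58% in most replicates, limit read from the data, passing the limit was not always enough; inconclusive means exactly half the replicates above a set limit; inactive means most replicates below a set limit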;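 further: all wells also contain fluconazole at 8 µg/ml as a sub-toxic cotreatment; 0% = median of DMSO wells and 100% = median of geldanamycin control wells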
Mdm2-MdmX conf – Mdm2-MdmX complex disruptors, retested hits, confirmation, luminescence, single concentration. shares compounds with Mdm2-MdmX inh. Mdm2-MdmX binding, luminescent assay. inhibition, % at 8 µM. 10,000 tested, 55% active; in the data active means inhibition above about 40%
FLuc counter – full-length luciferase signal inhibition, confirmation, counter-screen for Mdm2/MdmX interaction inhibitor project, cell-based, single concentration, SaOS-2; shares compounds with Mdm2-MdmX inh; SaOS-2 full-length luciferase counterscreen, luminescence; inhibition, % at 8 µM; 6,200 tested, 77% active;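 active means mean inhibition at 8 µM reaching about 37%, which flags the compound as non-specific, limit read from the data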;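 further: p53-null SaOS-2 cells with luciferase driven by a doxycycline-inducible promoter; compound on cells about two nights before reading with doxycycline added after day one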
* = called active by the depositor; ? = inconclusive; · = not tested or not shown.

SMILES | Beta cell apopt | NLRP3 yeast inh | CSC inhib | Mdm2-MdmX inh | T cruzi repl | Calb FLC | Mdm2-MdmX conf | FLuc counter
CC(=O)N1CC(=O)N=C1SCC(=O)Nc1nc(-c2ccccc2)c(-c2ccccc2)s1 | · | 27 | 33 | 57* | 19 | -5 | 10 | ·
CCOC(=O)c1c(-c2ccc(C)o2)csc1NC(=O)COC(=O)c1ccc(NC(N)=O)cc1 | 1 | 18 | 1 | 69* | -1 | 3 | 15 | ·
C#CCOCCOCCOCCNc1nc(N2CCN(C(=O)CCCCCCCCCCNC(=O)[C@H](CO)n3cc(CCCSC)nn3)CC2)nc(N2CCN(C(=O)CCCCCCCCCCNC(=O)[C@H](CO)n3cc(CCCSC)nn3)CC2)n1 | 4 | 19 | -19 | 13 | 6 | 0 | · | ·
Cc1nc(OCc2ccccc2)c2ccccc2n1 | 4 | 28 | 6 | 9 | -21 | 9 | · | ·
Nc1cc(OCC(F)(F)F)cc([N+](=O)[O-])c1 | -4 | -11 | 11 | -20 | -2 | -1 | · | ·
Cc1cccc(-c2cc3nc4c(c(N5CCOCC5)n3n2)CCCC4)c1 | 2 | 26 | -6 | 65* | 43 | 8 | 33 | ·
O=C(CSc1nc2ccccc2c(=O)n1CCCN1CCOCC1)Nc1ccc(Br)cc1 | 4 | 16 | 2 | 34 | · | · | · | ·
CCOc1ccc(-n2nnnc2-c2nc3ccccc3s2)cc1 | 13 | 17 | 15 | 74* | 0 | -1 | 49* | 89*
NS(=O)(=O)c1ccc(S(=O)(=O)N2CCN(C3CCCC3)CC2)cc1 | 0 | 20 | 7 | 9 | -7 | 8 | · | ·
O=C(Nc1nc(-c2ccccn2)cs1)c1cc2ccccc2o1 | 2 | 8 | 47 | 52* | 77* | 99* | 55* | 53*
CCOc1ccc(C2=Nc3ccc(Br)cc3C(c3ccc(N4CCOCC4)cc3)=NN2)cc1 | 2 | 6 | · | -43 | 21 | -9 | · | ·
CN(C)CCOc1ccc2c(c1)Sc1ccccc1CC2=O | -21 | 13 | -10 | -6 | 46 | -5 | · | ·
OCc1ccc(O)c2ncccc12 | 107* | -17 | -3 | 86* | 48 | 107* | 82* | 43*
COC(=O)Nc1nc(-c2ccccc2)c(C(=O)c2ccc(Cl)cc2)s1 | 26 | 10 | 57 | 61* | · | 4 | 55* | 88*
Cc1cc(C)nc(N2CCC(C(=O)NNC(=O)c3ccccc3)CC2)n1 | 3 | 8 | -11 | 23 | -5 | 0 | · | ·
O=C(NCCO)c1scc2c1OCCO2 | -7 | -8 | · | 11 | 0 | 4 | · | ·
C=CC[C@H](CC(=O)NCCO)C(=O)NC[C@@H](OC(=O)[C@@H](CC=C)Cc1ccc(F)cc1)c1ccccc1 | 5 | 5 | · | 26 | · | · | · | ·
CCc1ccc(Nc2cc(=O)n(C3CCCCC3)c(=O)[nH]2)cc1 | 12 | 13 | -8 | 21 | 10 | 0 | · | ·
CC(C)Oc1cccc(C(=O)NC(=S)Nc2ccc(N3CCN(C)CC3)cc2)c1 | 3 | 27 | 21 | 3 | 17 | 9 | · | ·
CN1CCN(c2ccc(NC(=O)c3cccs3)cc2)CC1 | 5 | 18 | 4 | -83 | 4 | ? | · | ·
COc1ccc(/C=C2/SC(=S)N(CCC(=O)N3CCN(C)CC3)C2=O)cc1 | -15 | 14 | 58 | 12 | -2 | 0 | · | ·
O=C(COc1ccccc1)Nc1cccc(-c2nn[nH]n2)c1 | · | 2 | 16 | 6 | -2 | -3 | · | ·
CCOc1ccc(OCc2ccc(C(=O)NN=Cc3ccc[nH]3)cc2)cc1 | 123* | 26 | 92* | 84* | · | · | 73* | 28
COc1ccc(C2=Nn3c(nnc3-c3ccccc3F)SC2)cc1OC1CCCC1 | 9 | 20 | 82* | 100* | · | · | 86* | 29
